The target of one assay is Glutamate receptor 1 (Rattus norvegicus, UniProt P19490). As to the kind of experiment: Antagonist activity at rat recombinant GLuR1 expressed in Xenopus oocytes assessed as inhibition of glutamate-induced current by two-electrode voltage-clamp electrophysiology. It counts as functional, cell-based, Oocyte. Put shortly:
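Two-electrode voltage clamp at −40 mV on Xenopus oocytes expressing rat GluR1, perfused with 90 NaCl, 1.0 KCl, 0.5 BaCl2, 0.005 EDTA, 10 HEPES (mM), pH 7.4, 23°C; activated by 100 μM glutamate. From 20 mM DMSO stocks, 5-7 concentrations, ≥4 oocytes each. Hill fit to mean composite curves normalized to control, minimum usually fixed at 0. Response >75% at 100 μM reported as >300 μM.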
Background: Two-electrode voltage clamp is typically applied to oocytes expressing channels or transporters.

The species named for assay [1] is Rattus norvegicus. Nature of the assay: Selectivity ratio of IC50 for rat recombinant NR1-NR2A receptor to IC50 for rat recombinant NR1-NR2D receptor. Put shortly: (§1)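 Ratio of fitted IC50 values, either NR2A/NR2D or GluR1/NR2D, from two-electrode voltage-clamp Hill fits in oocytes. Where noted, calculated from IC50 values rounded to the nearest μM.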
For assay [2], the species on record is Rattus norvegicus. As to the kind of experiment: Selectivity ratio of IC50 for rat recombinant GLuR1 to IC50 for rat recombinant NR1-NR2D receptor. The essentials:
as §1

In assay [3] the target is Glutamate NMDA receptor; Grin1/Grin2b (Rattus norvegicus, UniProt P35439+Q00960). Nature of the assay: Antagonist activity at rat recombinant NR1-NR2B receptor expressed in Xenopus oocytes at holding potential of -40mV by two-electrode voltage-clamp electrophysiology. The format is functional, cell-based, Oocyte. The following applies: read-out: IC50. Put shortly:
(§2)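 Oocytes expressing rat NR1-1a with NR2A, NR2B, NR2C or NR2D, clamped at −40 mV in Ba2+/HEPES recording solution pH 7.4, 23°C. Current evoked by 100 μM glutamate plus 30 μM glycine. Final DMSO 0.05-0.5%, 5-7 inhibitor concentrations, ≥4 oocytes each. IC50 from Hill fit of normalized mean composite data. […] Some NR2A oocytes given BAPTA-AM or K-BAPTA.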

For assay [4], the target named is Glutamate NMDA receptor; Grin1/Grin2a (Rattus norvegicus, UniProt P35439+Q00959). Nature of the assay: Antagonist activity at rat recombinant NR1-NR2A receptor expressed in Xenopus oocytes at holding potential of -40mV by two-electrode voltage-clamp electrophysiology. To be noted: read-out: IC50. It counts as functional, cell-based, Oocyte. The essentials:
as §2

The target of assay [5] is Ionotropic glutamate receptor NMDA 1/2D (Rattus norvegicus, UniProt P35439+Q62645). As to the kind of experiment: Antagonist activity at rat recombinant NR1-NR2D receptor expressed in Xenopus oocytes at holding potential of -40mV by two-electrode voltage-clamp electrophysiology. The format is functional, cell-based, Oocyte. The essentials:
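Oocytes expressing rat NR1-1a with NR2A, NR2B, NR2C or NR2D, clamped at −40 mV in Ba2+/HEPES recording solution pH 7.4, 23°C. Current evoked by 100 μM glutamate plus 30 μM glycine. Final DMSO 0.05-0.5%, 5-7 inhibitor concentrations, ≥4 oocytes each. IC50 from Hill fit of normalized mean composite data. Some NR2A oocytes given BAPTA-AM or K-BAPTA.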

The target in assay [6] is Glutamate NMDA receptor; Grin1/Grin2c (Rattus norvegicus, UniProt P35439+Q00961). Nature of the assay: Antagonist activity at rat recombinant NR1-NR2C receptor expressed in Xenopus oocytes at holding potential of -40mV by two-electrode voltage-clamp electrophysiology. It counts as functional, cell-based, Oocyte. Put shortly:
as §2

Some results are limits rather than exact numbers.

The values that follow come from ChEMBL document CHEMBL1212913, “Quinazolin-4-one derivatives: A novel class of noncompetitive NR2C/D subunit-selective N-methyl-D-aspartate receptor antagonists” (J Med Chem, 2010).

A word on the IC50: it is the concentration at which inhibition is half-maximal.

Sequence of Glutamate NMDA receptor; Grin1/Grin2b (Q00960 whole entry, other chains not shown): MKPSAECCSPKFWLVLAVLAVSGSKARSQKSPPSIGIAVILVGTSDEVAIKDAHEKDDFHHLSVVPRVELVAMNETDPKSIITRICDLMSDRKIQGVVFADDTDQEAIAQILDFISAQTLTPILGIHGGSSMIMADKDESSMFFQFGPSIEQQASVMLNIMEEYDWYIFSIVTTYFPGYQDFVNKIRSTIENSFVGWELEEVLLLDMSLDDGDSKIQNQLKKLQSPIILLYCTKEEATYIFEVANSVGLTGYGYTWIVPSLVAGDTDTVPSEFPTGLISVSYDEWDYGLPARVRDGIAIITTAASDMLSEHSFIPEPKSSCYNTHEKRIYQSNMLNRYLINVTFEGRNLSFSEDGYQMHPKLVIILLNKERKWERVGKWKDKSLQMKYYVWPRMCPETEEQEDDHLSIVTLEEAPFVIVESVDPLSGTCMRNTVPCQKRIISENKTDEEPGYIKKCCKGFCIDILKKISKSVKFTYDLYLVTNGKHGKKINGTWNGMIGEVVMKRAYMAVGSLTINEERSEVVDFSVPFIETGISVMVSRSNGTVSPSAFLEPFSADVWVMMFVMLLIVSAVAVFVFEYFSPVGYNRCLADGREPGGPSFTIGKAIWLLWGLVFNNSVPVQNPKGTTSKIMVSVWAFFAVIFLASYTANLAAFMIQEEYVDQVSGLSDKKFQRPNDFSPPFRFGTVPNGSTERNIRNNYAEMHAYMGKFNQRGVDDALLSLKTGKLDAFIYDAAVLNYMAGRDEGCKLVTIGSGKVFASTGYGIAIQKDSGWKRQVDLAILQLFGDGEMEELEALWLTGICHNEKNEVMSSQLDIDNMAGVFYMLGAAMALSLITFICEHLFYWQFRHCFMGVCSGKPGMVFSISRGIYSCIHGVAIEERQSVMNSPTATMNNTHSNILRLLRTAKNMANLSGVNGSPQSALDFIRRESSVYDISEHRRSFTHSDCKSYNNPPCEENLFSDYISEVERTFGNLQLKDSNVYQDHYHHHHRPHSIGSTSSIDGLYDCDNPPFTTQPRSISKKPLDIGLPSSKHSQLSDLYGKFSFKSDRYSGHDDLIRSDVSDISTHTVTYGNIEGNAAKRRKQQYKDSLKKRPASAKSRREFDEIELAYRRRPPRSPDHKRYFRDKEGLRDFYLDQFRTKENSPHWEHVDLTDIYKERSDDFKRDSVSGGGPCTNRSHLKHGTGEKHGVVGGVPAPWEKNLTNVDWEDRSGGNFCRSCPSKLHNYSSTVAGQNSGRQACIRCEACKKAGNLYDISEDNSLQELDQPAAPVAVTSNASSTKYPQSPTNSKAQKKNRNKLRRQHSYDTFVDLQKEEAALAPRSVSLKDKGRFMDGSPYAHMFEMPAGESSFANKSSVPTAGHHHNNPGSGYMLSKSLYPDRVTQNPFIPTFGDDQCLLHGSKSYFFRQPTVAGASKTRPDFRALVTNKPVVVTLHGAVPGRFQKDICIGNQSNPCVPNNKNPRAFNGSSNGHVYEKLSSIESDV
Sequence of Glutamate NMDA receptor; Grin1/Grin2a (Q00959 whole entry, other chains not shown): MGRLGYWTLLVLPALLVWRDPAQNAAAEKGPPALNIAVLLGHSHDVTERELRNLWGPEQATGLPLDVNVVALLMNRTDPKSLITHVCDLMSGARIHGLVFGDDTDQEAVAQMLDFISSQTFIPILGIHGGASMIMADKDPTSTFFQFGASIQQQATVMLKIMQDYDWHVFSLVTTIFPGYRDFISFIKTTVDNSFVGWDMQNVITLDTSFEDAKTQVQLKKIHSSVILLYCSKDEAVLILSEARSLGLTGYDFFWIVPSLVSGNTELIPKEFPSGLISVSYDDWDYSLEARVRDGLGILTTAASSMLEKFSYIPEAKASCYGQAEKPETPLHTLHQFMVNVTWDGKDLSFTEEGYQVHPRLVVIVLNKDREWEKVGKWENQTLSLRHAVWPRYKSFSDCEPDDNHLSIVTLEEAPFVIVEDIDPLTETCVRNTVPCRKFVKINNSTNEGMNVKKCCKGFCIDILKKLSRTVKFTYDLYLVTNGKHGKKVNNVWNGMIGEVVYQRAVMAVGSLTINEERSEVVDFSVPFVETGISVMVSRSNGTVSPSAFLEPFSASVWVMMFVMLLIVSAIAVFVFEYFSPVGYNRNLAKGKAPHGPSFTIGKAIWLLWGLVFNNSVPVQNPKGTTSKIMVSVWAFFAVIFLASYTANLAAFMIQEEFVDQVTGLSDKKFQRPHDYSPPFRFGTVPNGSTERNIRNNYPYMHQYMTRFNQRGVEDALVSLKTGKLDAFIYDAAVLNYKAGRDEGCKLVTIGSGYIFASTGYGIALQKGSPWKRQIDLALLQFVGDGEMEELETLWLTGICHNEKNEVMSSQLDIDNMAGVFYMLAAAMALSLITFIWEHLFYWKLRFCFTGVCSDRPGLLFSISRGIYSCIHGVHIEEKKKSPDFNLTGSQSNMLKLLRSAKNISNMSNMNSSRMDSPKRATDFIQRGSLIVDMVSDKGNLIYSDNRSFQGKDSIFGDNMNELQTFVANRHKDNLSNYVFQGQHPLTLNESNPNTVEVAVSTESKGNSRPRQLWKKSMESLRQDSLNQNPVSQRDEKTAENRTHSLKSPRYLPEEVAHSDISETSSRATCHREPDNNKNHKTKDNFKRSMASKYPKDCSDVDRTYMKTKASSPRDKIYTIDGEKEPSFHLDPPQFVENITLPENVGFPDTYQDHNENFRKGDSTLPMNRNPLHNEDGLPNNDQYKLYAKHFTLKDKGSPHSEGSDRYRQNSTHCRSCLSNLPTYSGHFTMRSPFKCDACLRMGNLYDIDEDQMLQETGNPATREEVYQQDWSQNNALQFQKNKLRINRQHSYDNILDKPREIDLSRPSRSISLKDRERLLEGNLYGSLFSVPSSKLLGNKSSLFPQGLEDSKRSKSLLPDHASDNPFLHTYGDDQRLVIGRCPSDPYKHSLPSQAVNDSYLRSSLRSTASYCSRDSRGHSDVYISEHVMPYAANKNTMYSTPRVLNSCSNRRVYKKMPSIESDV
Sequence of Glutamate receptor 1 (P19490 whole entry, the tested form may be a part): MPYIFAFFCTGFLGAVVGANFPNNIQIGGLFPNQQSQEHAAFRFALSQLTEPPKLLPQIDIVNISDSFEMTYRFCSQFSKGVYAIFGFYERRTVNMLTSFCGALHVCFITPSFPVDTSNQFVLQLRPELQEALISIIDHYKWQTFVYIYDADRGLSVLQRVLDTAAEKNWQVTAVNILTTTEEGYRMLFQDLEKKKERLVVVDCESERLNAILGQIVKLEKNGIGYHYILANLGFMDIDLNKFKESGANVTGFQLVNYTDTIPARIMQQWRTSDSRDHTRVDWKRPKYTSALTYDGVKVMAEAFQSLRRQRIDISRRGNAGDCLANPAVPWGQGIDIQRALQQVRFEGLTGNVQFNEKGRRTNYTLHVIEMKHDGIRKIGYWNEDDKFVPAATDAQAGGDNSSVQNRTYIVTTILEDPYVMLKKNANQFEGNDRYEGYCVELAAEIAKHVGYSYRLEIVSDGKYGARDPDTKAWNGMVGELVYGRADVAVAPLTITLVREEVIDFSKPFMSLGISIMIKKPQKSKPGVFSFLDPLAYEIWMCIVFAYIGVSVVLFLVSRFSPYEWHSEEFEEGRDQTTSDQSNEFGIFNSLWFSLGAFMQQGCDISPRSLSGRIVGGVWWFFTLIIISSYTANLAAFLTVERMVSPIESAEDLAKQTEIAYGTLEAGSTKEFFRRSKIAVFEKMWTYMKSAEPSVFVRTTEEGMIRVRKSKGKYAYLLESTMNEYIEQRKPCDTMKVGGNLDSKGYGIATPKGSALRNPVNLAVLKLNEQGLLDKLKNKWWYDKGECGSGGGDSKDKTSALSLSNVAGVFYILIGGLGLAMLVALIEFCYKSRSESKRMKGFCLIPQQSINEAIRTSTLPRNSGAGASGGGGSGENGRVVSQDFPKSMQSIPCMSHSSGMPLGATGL
Sequence of Glutamate NMDA receptor; Grin1/Grin2c (Q00961 whole entry, other chains not shown): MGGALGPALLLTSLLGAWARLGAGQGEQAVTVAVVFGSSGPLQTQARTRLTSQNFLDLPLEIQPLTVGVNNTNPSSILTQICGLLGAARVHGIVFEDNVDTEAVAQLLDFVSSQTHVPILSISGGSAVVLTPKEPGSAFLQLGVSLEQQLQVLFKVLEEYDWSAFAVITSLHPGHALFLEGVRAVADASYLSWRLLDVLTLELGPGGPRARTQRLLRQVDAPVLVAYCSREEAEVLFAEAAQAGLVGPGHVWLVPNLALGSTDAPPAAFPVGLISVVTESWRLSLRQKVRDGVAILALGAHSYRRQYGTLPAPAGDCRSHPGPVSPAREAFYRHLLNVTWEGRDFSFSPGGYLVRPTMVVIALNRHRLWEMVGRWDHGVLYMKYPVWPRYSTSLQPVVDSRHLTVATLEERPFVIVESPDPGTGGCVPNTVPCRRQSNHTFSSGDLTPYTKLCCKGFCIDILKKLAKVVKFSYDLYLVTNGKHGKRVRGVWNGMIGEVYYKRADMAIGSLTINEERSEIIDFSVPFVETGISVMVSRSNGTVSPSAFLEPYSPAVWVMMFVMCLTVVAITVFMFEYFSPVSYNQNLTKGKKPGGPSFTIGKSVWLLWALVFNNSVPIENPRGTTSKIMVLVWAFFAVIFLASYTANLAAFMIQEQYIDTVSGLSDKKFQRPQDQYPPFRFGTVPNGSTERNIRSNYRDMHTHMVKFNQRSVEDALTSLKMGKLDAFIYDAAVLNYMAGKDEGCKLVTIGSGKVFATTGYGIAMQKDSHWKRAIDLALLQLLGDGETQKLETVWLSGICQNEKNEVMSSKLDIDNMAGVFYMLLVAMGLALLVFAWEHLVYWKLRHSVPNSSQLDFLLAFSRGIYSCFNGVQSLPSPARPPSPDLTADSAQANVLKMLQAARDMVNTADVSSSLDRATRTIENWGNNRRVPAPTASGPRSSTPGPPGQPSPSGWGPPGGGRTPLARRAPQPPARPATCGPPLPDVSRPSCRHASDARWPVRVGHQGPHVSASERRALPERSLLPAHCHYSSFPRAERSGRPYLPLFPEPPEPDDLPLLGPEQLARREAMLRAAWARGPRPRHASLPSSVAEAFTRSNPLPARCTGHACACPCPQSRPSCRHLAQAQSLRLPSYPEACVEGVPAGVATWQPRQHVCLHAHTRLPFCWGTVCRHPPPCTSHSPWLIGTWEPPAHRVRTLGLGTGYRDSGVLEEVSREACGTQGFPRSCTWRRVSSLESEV

As to `O=C(O)c1ccc(-n2c(/C=C/c3ccc(O)cc3)nc3ccccc3c2=O)cc1`, the IC50 at Glutamate receptor 1 was 110 µM; in assay [3], 35 µM; in assay [4], 38 µM; in assay [5], 36 µM. In addition, the Ratio IC50 stood at 1 in the assay filed under Rattus norvegicus [1] and 3 in the assay filed under Rattus norvegicus [2].

Consider `O=C(O)c1ccc(-n2c(/C=C/c3cccc([N+](=O)[O-])c3)nc3ccc(/C=C/c4ccccc4)cc3c2=O)cc1`, for which the IC50 on Glutamate receptor 1 came out at 131 µM; in assay [3], 30 µM; in assay [4], 19 µM; in assay [6], 4 µM; in assay [5], 4 µM. Also, the values for the Ratio IC50 in the assay filed under Rattus norvegicus [1] and in the assay filed under Rattus norvegicus [2] were 5 and 33, respectively.

Regarding `O=C(O)c1ccc(-n2c(/C=C/c3cccc(C(F)(F)F)c3)nc3ccccc3c2=O)cc1`, the IC50 is 22 µM on Glutamate receptor 1, 26 µM in assay [3], 13 µM in assay [4] and 12 µM in assay [5]. Besides, the Ratio IC50 in the assay filed under Rattus norvegicus [1] came out at 1; in the assay listed under Rattus norvegicus [2] it was 2.

Regarding `O=C(O)c1ccc(-n2c(/C=C/c3ccc(OC(F)F)cc3)nc3ccccc3c2=O)cc1`, the concentration for half-maximal inhibition (IC50) on Glutamate receptor 1 was found to be 208 µM; in assay [3] it was 89 µM; in assay [4], 73 µM; in assay [6], 33 µM; in assay [5] it was 22 µM. Also, the figures for the Ratio IC50 in the assay filed under Rattus norvegicus [1] and in the assay listed under Rattus norvegicus [2] were 3 and 9, respectively.

On to `Cc1ccc2nc(/C=C/c3ccccc3)n(-c3ccc(C(=O)O)cc3)c(=O)c2c1`, for which the IC50 worked out at 21 µM on Glutamate receptor 1; 25 µM in assay [3]; 39 µM in assay [4]; 22 µM in assay [6]; 26 µM in assay [5]. Also, the values for the Ratio IC50 in the assay filed under Rattus norvegicus [1] and in the assay listed under Rattus norvegicus [2] were 2 and 1, respectively.

Consider `O=c1c2ccccc2nc(/C=C/c2cccnc2)n1-c1ccccc1`, for which the half-inhibitory concentration (IC50) on Glutamate receptor 1 turned out to be 74 µM; in assay [3], 51 µM; in assay [4] it was 40 µM; in assay [6], 140 µM; in assay [5], 35 µM. For the same compound, the Ratio IC50 in the assay listed under Rattus norvegicus [1] amounted to 1; in the assay listed under Rattus norvegicus [2], 2.

As to `COc1ccc2nc(/C=C/c3cccc([N+](=O)[O-])c3)n(-c3ccc(C(=O)O)cc3)c(=O)c2c1`, the IC50 on Glutamate receptor 1 is over 300 µM; in assay [3], over 300 µM; in assay [4] it was 229 µM; in assay [6], 6 µM; in assay [5], 3 µM. Further, the Ratio IC50 was 76 in the assay filed under Rattus norvegicus [1] and over 100 in the assay listed under Rattus norvegicus [2].

For `O=C(O)c1ccc(-n2c(/C=C/c3cccc([N+](=O)[O-])c3)nc3ccc(O)cc3c2=O)cc1`, the IC50 at Glutamate receptor 1 was 96 µM; in assay [3], over 300 µM; in assay [4], 237 µM; in assay [6], 43 µM; in assay [5], 10 µM. The Ratio IC50 in the assay listed under Rattus norvegicus [1] worked out at 24; in the assay filed under Rattus norvegicus [2], 10.

Regarding `Cc1ccccc1/C=C/c1nc2ccccc2c(=O)n1-c1ccc(C(=O)O)cc1`, the IC50 on Glutamate receptor 1 turned out to be 62 µM; in assay [3], 93 µM; in assay [4] it was 86 µM; in assay [5], 81 µM. Also, the Ratio IC50 in the assay filed under Rattus norvegicus [1] and in the assay listed under Rattus norvegicus [2] was 1 throughout.

For `O=C(O)c1cccc(-n2c(/C=C/c3cccc([N+](=O)[O-])c3)nc3ccc(I)cc3c2=O)c1`, the IC50 turned out to be 21 µM at Glutamate receptor 1; 11 µM in assay [3]; 8 µM in assay [4]; 2 µM in assay [6]; 1 µM in assay [5]. Also, the values for the Ratio IC50 in the assay filed under Rattus norvegicus [1] and in the assay listed under Rattus norvegicus [2] were 8 and 21, respectively.

With `COc1ccc2nc(/C=C/c3cccc([N+](=O)[O-])c3)n(-c3cccc(C(=O)O)c3)c(=O)c2c1`, the IC50 was 289 µM on Glutamate receptor 1; over 300 µM in assay [3]; 208 µM in assay [4]; 24 µM in assay [6]; 13 µM in assay [5]. Besides, the results for the Ratio IC50 in the assay listed under Rattus norvegicus [1] and in the assay listed under Rattus norvegicus [2] were 16 and 22, respectively.

As for `O=C(O)c1ccc(-n2c(/C=C/c3cccc(O)c3)nc3ccccc3c2=O)cc1`, the IC50 on Glutamate receptor 1 amounted to 24 µM; in assay [3], 30 µM; in assay [4] it was 52 µM; in assay [5] it was 17 µM. For the same compound, the values for the Ratio IC50 in the assay filed under Rattus norvegicus [1] and in the assay filed under Rattus norvegicus [2] were 3 and 1, respectively.

Regarding `O=C(O)c1ccc(-n2c(/C=C/c3ccccc3O)nc3ccccc3c2=O)cc1`, the concentration for half-maximal inhibition (IC50) was found to be 36 µM at Glutamate receptor 1, 18 µM in assay [3], 20 µM in assay [4] and 18 µM in assay [5]. Moreover, the Ratio IC50 stood at 1 in the assay filed under Rattus norvegicus [1] and 2 in the assay listed under Rattus norvegicus [2].

For the compound `O=C(O)c1ccc(-n2c(/C=C/c3ccccc3)nc3ccccc3c2=O)cc1`, the 50% inhibitory concentration (IC50) at Glutamate receptor 1 is 25 µM; in assay [3], 85 µM; in assay [4] it was 84 µM; in assay [5], 33 µM. In addition, the values for the Ratio IC50 in the assay listed under Rattus norvegicus [1] and in the assay filed under Rattus norvegicus [2] were 3 and 1, respectively.

With `COc1cccc(-n2c(/C=C/c3cccnc3)nc3ccc(I)cc3c2=O)c1`, the half-inhibitory concentration (IC50) (at Glutamate receptor 1; in assay [3]; in assay [4]; in assay [6]) was over 300 µM each time. The Ratio IC50 in the assay listed under Rattus norvegicus [1] and in the assay listed under Rattus norvegicus [2] was 1 throughout.

For the compound `O=C(O)c1ccc(-n2c(/C=C/c3cccc([N+](=O)[O-])c3)nc3ccc(F)cc3c2=O)cc1`, the IC50 at Glutamate receptor 1 stood at 7 µM; in assay [3] it was 33 µM; in assay [4] it was 36 µM; in assay [5], 7 µM. The Ratio IC50 stood at 5 in the assay filed under Rattus norvegicus [1] and 1 in the assay listed under Rattus norvegicus [2].

On to `O=C(O)c1ccc(-n2c(/C=C/c3cccc([N+](=O)[O-])c3)nc3ccc(Cl)cc3c2=O)cc1`, for which the Ratio IC50 in the assay listed under Rattus norvegicus [1] was 16; in the assay listed under Rattus norvegicus [2], 7.

For the compound `COc1ccccc1/C=C/c1nc2ccccc2c(=O)n1-c1ccc(C(=O)O)cc1`, the IC50 at Glutamate receptor 1 was 38 µM; in assay [3] it was 51 µM; in assay [4] it was 88 µM; in assay [5] it was 16 µM. Also, the Ratio IC50 in the assay filed under Rattus norvegicus [1] worked out at 6; in the assay listed under Rattus norvegicus [2], 2.

For `COc1ccc(/C=C/c2nc3ccccc3c(=O)n2-c2ccc(C(=O)O)cc2)cc1`, the 50% inhibitory concentration (IC50) at Glutamate receptor 1 came out at 250 µM; in assay [3], 98 µM; in assay [4], 100 µM; in assay [5], 31 µM. For the same compound, the Ratio IC50 amounted to 3 in the assay filed under Rattus norvegicus [1] and 8 in the assay listed under Rattus norvegicus [2].

Consider `O=C(O)c1ccc(-n2c(/C=C/c3ccc([N+](=O)[O-])cc3)nc3ccc(I)cc3c2=O)cc1`, for which the IC50 at Glutamate receptor 1 is over 300 µM; in assay [3], over 300 µM; in assay [4] it was over 300 µM; in assay [6], 2 µM; in assay [5], 1 µM. Also, the Ratio IC50 in the assay filed under Rattus norvegicus [1] is over 150.

Regarding `O=C(O)c1ccc(-n2c(/C=C/c3cccc([N+](=O)[O-])c3)nc3cc4c(cc3c2=O)OCCO4)cc1`, the half-maximal inhibitory concentration (IC50) at Glutamate receptor 1 was over 300 µM; in assay [3], over 300 µM; in assay [6] it was 281 µM; in assay [5] it was 213 µM. Also, the Ratio IC50 in the assay listed under Rattus norvegicus [1] and in the assay filed under Rattus norvegicus [2] was 1 throughout.

With `COc1cccc(/C=C/c2nc3ccccc3c(=O)n2-c2ccc(C(=O)O)cc2)c1`, the IC50 was determined as 27 µM at Glutamate receptor 1, 36 µM in assay [3], 24 µM in assay [4] and 9 µM in assay [5]. In addition, the Ratio IC50 in the assay listed under Rattus norvegicus [1] and in the assay filed under Rattus norvegicus [2] was 3 throughout.

Consider `COc1ccc2nc(/C=C/c3ccc([N+](=O)[O-])cc3)n(-c3cccc(C(=O)O)c3)c(=O)c2c1`, for which the IC50 was over 300 µM on Glutamate receptor 1; 238 µM in assay [3]; 238 µM in assay [4]; 21 µM in assay [6]; 16 µM in assay [5]. Besides, the Ratio IC50 in the assay filed under Rattus norvegicus [1] is 15.

On to `O=C(O)c1ccc(-n2c(/C=C/c3ccc4ccccc4c3)nc3ccccc3c2=O)cc1`, for which the IC50 on Glutamate receptor 1 is over 300 µM; in assay [3], 31 µM; in assay [4], 21 µM; in assay [6], 14 µM; in assay [5], 6 µM. In addition, in the assay filed under Rattus norvegicus [1], the Ratio IC50 was determined as 4.

On to `O=C(O)c1ccc(-n2c(/C=C/c3ccc(C(F)(F)F)cc3)nc3ccccc3c2=O)cc1`, for which the IC50 came out at 233 µM on Glutamate receptor 1, 55 µM in assay [3], 61 µM in assay [4] and 15 µM in assay [5]. Moreover, the Ratio IC50 in the assay filed under Rattus norvegicus [1] was found to be 4; in the assay filed under Rattus norvegicus [2], 16.
